# Only some compounds are listed: those with a hit (about 3.8% of all), similar ones and a draw of the others.
# SIRT5 block – sirtuin-5 (human) deacylase inhibition; 1.1% of 330,000 active; inhibition, % at 15 µM; Purified SirT5, succinyl-peptide AMC, trypsin-coupled fluorescence; in the data active = inhibition above about 15%; inconclusive = no clear call, values can overlap the other calls
# Target sequence (Q9NXA8 whole entry, looked up): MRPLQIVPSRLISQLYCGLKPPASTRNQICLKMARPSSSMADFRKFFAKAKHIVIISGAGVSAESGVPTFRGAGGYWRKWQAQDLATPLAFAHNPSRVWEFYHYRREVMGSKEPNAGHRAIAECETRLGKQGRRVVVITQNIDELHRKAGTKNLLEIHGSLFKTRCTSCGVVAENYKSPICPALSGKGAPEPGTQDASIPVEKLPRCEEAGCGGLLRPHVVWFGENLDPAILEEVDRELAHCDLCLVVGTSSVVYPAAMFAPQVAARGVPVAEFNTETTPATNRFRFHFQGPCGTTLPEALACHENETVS
# DENV2 CPE – DENV2-induced cell death inhibition. DENV2-infected cells, cytopathic effect rescue, plate reader. CPE inhibition, % at 9.99 µM. 1.7% of 350,000 active; in the data active = CPE inhibition above about 20%, passing the limit was not always enough; inconclusive = no clear call, values can overlap the other calls; tested in BHK-21 cells;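 note: 0% = median of neutral control wells and 100% = median of positive control wells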
# ARNT-TACC3 inh – disrupts binding between human ARNT and TACC3; inhibition, % at 9.99 µM; AID 623870; 0.66% of 390,000 active; Q9Y6A5; AlphaScreen His-ARNT PAS-B/GST-TACC3 binding, luminescence; TACC3 fragment carries E629A point mutation;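 active = mean inhibition of replicates at least 50% and at least half of replicates each reaching 50%; inconclusive = half or more replicates reach 50% but mean below 50%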;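 note: 0% = complete ARNT plus TACC3 wells and 100% = ARNT alone without TACC3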
# FN deposit inh – fibronectin deposition inhibition; AH1F fibroblasts, Alexa488-fibronectin deposition fluorescence, overnight; inhibition, % at 12.6 µM; 0.086% of 350,000 active; AID 743247;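 active = mean inhibition across replicates of 30% or more, regardless of how many single replicates reach that level; inconclusive = mean under 30% yet at least half of replicates reach 30%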;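 note: positive control wells lacked labelled fibronectin entirely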
#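 Assay system: AH1F fibroblast monolayer, labelled fibronectin deposition. Amount: 10000 cells per well. Also added: labelled fibronectin 24 nM. Compound: single-point pinned compound. Incubation: cell attachment 1 h, compound and FN exposure overnight. Detection: fluorescence after three HBSS washes, excitation 485 nm, emission 525 nm. Read-out: inhibition of fibronectin deposition signal.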
# Xi reactivation – X-chromosome reactivation activator. activation, % at 7.58 µM. AID 743238. 0.055% of 360,000 active. XiGFP mouse fibroblasts, % GFP-positive cells imaging, 3 d; cells co-treated with 5-aza-dC sensitizer; scaled so ellipticine positive control = 100%;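 active = mean normalized replicate activation at least 10% and every replicate at or above 10%; inconclusive = only one of the two criteria met; inactive = mean below 10% and not all replicates reach 10%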;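 note: 0% = median of on-plate neutral control wells and 100% = ellipticine 6 µM median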
#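 System: 68-5-11 XiGFP fibroblast line; Timing: 3 days compound exposure; Compound dosing: one concentration, pinned; Benchmarks: positive control ellipticine, 6 µM final; Buffer or medium: DMEM containing 5-aza-dC.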
# FGF22 binding – FGF22 (human) thermal shift binding; Q9HCT0; recombinant FGF22 thermal shift, SYPRO orange fluorescence; percent of sucrose octasulfate shift, DMSO zero; activity (Tm shift, normalised), % at 9.99 µM; 1.5% of 340,000 active; AID 651658;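 active = mean Tm shift, scaled 0 neutral to 100 positive control, at about 1.3% or above, every replicate too, limit read from the data; inconclusive = no clear call, values can overlap the other calls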
# The depositor's hits bear a star; ? = inconclusive; · = no result shown.
SMILES,SIRT5 block,DENV2 CPE,ARNT-TACC3 inh,FN deposit inh,Xi reactivation,FGF22 binding
CCOc1ccc(NC(=O)CSc2nc3ccsc3c(=O)n2CCCCC(=O)O)cc1,·,1,·,-6,0,0
C[C@@H]1CN([C@H](C)CO)C(=O)c2cccc(NS(=O)(=O)c3cn(C)cn3)c2O[C@@H]1CN(C)Cc1ccncc1,-6,-3,0,·,-1,0
O=C1NC[C@@H](CCCCN2CCN(CCc3ccc(O)cc3)C(=O)C2=O)N(Cc2ccccc2)C1=O,-1,87*,·,-5,0,1
COCCn1c(Cc2cccn2C)nnc1SCC(=O)NCc1ccc2c(c1)OCO2,2,3,-2,-1,0,44*
Cc1ccc(S(=O)(=O)N(C)C[C@H]2Oc3cc(C#Cc4ccncc4)ccc3S(=O)(=O)N([C@H](C)CO)C[C@@H]2C)cc1,18*,?,1,3,0,0
COCC(=O)Nc1ccc2c(c1)[C@H]1C[C@H](CC(=O)NCc3ccc4c(c3)OCO4)O[C@@H](CO)[C@H]1O2,-2,9,2,1,0,0
COc1ccc(NC(=O)N2CC(=O)N3[C@H](C2)[C@H](c2ccc(C#CCC4CCCC4)cc2)[C@@H]3CO)cc1,15*,5,·,·,0,·
CCCCn1c(N)c(N(CC(C)C)C(=O)CSCc2ccc(Cl)c(Cl)c2)c(=O)[nH]c1=O,17*,5,·,1,0,0
Cc1noc(C)c1NC(=O)N(C)C[C@H]1OCCCC[C@@H](C)Oc2ccc(NC(=O)Nc3cccc4ccccc34)cc2C(=O)N([C@H](C)CO)C[C@@H]1C,·,6,-19,·,-1,0
O=C(COc1ccc(Cc2ccccc2)cc1)c1ccc(F)cc1,16*,11,-4,3,0,0
CCN(CC)S(=O)(=O)c1ccc(C(=O)N2CCc3ccccc32)cc1,16*,0,3,-1,0,42
NNC(=O)c1cccc(S(=O)(=O)Nc2cccc(C(F)(F)F)c2)c1,-3,6,-9,11,0,0
C[C@@H]1CN([C@H](C)CO)C(=O)c2cc(NC(=O)Nc3ccc4c(c3)OCO4)ccc2O[C@@H](C)CCCCO[C@@H]1CN(C)C(=O)C1CCCCC1,9,9,3,·,0,0
C[C@@H]1CN([C@@H](C)CO)C(=O)Cc2cc(NC(=O)NC3CCCCC3)ccc2O[C@@H]1CN(C)S(=O)(=O)c1cccs1,6,0,·,19,-1,0
CCNC(=O)[C@@H]1[C@@H](CO)[C@@H]2Cn3c(cccc3=O)[C@H]1N2Cc1cccc(Cl)c1,1,12,·,·,0,·
COC(=O)[C@]1(CO)N=C(c2ccc(OCCCO)cc2)O[C@@H]1c1ccccc1CN=[N+]=[N-],11,51*,-16,·,·,0
CCCN(C)C[C@@H]1Oc2cc(-c3cccnc3)ccc2S(=O)(=O)N([C@@H](C)CO)C[C@@H]1C,-2,11,-4,·,0,0
CCC(=O)N1C[C@@H](O)COC[C@H]2O[C@H](CC(=O)NCc3ccc(Oc4ccccc4)cc3)CC[C@@H]21,0,1,2,8,7,0
COc1ccccc1Nc1nc(N)nc(CN2CCCCCC2)n1,·,·,89*,·,·,·
Cn1cnc(S(=O)(=O)N[C@H]2CC[C@@H](CC(=O)Nc3ccccc3)O[C@@H]2CO)c1,34*,-2,2,-7,0,0
